Assay results reported in ChEMBL document CHEMBL1126899, “Nonpeptide angiotensin II antagonists derived from 1H-pyrazole-5-carboxylates and 4-aryl-1H-imidazole-5-carboxylates” (J Med Chem, 1993).
Blank lines part the entries; values can stand above or below the compound they belong to.

Experiments:
[1] = target: T1, Type-1 angiotensin II receptor (Oryctolagus cuniculus, UniProt P34976); experiment: Evaluation of Angiotensin II antagonistic activity by displacement of [125I]-Sar Ile-AII at the rabbit aorta Angiotensin II receptor, type 1; assay type: tissue-based
T1 sequence (P34976 whole entry): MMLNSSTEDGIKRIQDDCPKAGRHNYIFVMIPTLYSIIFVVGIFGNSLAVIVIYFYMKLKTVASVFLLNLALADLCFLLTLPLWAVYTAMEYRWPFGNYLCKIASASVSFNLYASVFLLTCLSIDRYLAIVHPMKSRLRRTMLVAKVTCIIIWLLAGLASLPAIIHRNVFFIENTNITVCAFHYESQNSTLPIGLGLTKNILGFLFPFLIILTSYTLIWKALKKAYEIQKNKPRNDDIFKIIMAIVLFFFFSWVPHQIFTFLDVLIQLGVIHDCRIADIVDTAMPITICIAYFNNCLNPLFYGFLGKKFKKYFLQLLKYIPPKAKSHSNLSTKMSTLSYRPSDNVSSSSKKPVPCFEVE
Method in brief: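 Rabbit aorta membranes, run without BSA. Competition against [¹²⁵I]Sar¹Ile⁸-AII, in duplicate tubes. Some values are means of two or more separate assays. Standard error is estimated at <30% of the mean.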

Rattus norvegicus [2] = experiment: Peak percent inhibition of Angiotensin II pressor response in conscious, normotensive rats at 0.3 mg/kg po; assay type: functional
Method in brief: (§1)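 Male Sprague-Dawley rats (300–400 g), conscious, catheterized for iv dosing and for arterial pressure and heart rate. Compound given iv or po; PEG 400 vehicle in some oral cases. AII 0.1 μg/kg iv boluses at set intervals afterward. % inhibition of the MAP rise was calculated at each time point, and the peak was taken. Averaged from at least two rats unless noted.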

Rattus norvegicus [3] = experiment: Time to produce onset of action for inhibition of Angiotensin II pressor response in conscious, normotensive rats at 1 mg/kg po; assay type: functional
Method in brief: (§2)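 Conscious male Sprague-Dawley rats (300–400 g), instrumented for iv dosing and arterial pressure. A single iv or po bolus of compound (PEG 400 for some oral doses), then repeated AII challenges at 0.1 μg/kg iv. […] Averaged from at least two rats unless noted.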

Rattus norvegicus [4] = experiment: Time to produce onset of action for inhibition of Angiotensin II pressor response in conscious, normotensive rats at 0.3 mg/kg iv; assay type: functional; method in brief: as §2
Rattus norvegicus [5] = experiment: Time to produce onset of action for inhibition of Angiotensin II pressor response in conscious, normotensive rats at 0.3 mg/kg po; assay type: functional; method in brief: as §2
Rattus norvegicus [6] = experiment: Peak percent inhibition of Angiotensin II pressor response in conscious, normotensive rats at 1 mg/kg po; assay type: functional; method in brief: as §1
Rattus norvegicus [7] = experiment: Time to produce onset of action for inhibition of Angiotensin II pressor response in conscious, normotensive rats at 1 mg/kg iv; assay type: functional; method in brief: as §2
Rattus norvegicus [8] = experiment: Peak percent inhibition of Angiotensin II pressor response in conscious, normotensive rats at 1 mg/kg iv; assay type: functional; method in brief: as §1
Rattus norvegicus [9] = experiment: Peak percent inhibition of Angiotensin II pressor response in conscious, normotensive rats at 0.3 mg/kg iv; assay type: functional; method in brief: as §1
Rattus norvegicus [10] = experiment: Peak percent inhibition of Angiotensin II pressor response in conscious, normotensive rats at 0.1 mg/kg iv; assay type: functional; method in brief: as §1
Rattus norvegicus [11] = experiment: Time to produce onset of action for inhibition of Angiotensin II pressor response in conscious, normotensive rats at 0.1 mg/kg iv; assay type: functional; method in brief: as §2
Rattus norvegicus [12] = experiment: Peak percent inhibition of Angiotensin II pressor response in conscious, normotensive rats at 0.3 mg/kg po(no. of animals treated); assay type: functional; method in brief: as §1

Compound: CCCc1[nH]nc(C(=O)OCC)c1Cc1ccc(-c2ccccc2-c2nnn[nH]2)cc1
IC50 [1]: 160 nM

Compound: CCCCc1nc(-c2ccccc2)c(C(=O)OCC)n1Cc1ccc(-c2ccccc2-c2nn[nH]n2)cc1
IC50 [1]: 41 nM

Compound: CCCCc1nn(-c2cccc(Cl)c2Cl)c(C(=O)OCC)c1Cc1ccc(-c2ccccc2-c2nnn[nH]2)cc1
IC50 [1]: 90 nM

Compound: O=C(O)c1c(Cc2ccc(-c3ccccc3-c3nn[nH]n3)cc2)c(CC2CC2)nn1-c1c(Cl)cccc1Cl
IC50 [1]: 3.7 nM

Compound: CCCc1nn(-c2ccccc2C(F)(F)F)c(C(=O)O)c1Cc1ccc(-c2ccccc2-c2nn[nH]n2)cc1
inhibition in vivo at 0.3 mg/kg (Rattus norvegicus [2]): 57% | Duration (Rattus norvegicus [3]): >3.5 h | IC50 [1]: 0.67 nM | Duration (Rattus norvegicus [4]): ~4 h | Duration (Rattus norvegicus [5]): >3.5 h | inhibition in vivo at 1 mg/kg (Rattus norvegicus [6]): 71% | Duration (Rattus norvegicus [7]): >6 h | inhibition in vivo at 1 mg/kg (Rattus norvegicus [8]): 100% | inhibition in vivo at 0.3 mg/kg (Rattus norvegicus [9]): 77%

Compound: CCOC(=O)c1c(Cc2ccc(-c3ccccc3-c3nnn[nH]3)cc2)c(CC2CC2)nn1-c1c(Cl)cccc1Cl
IC50 [1]: 76 nM

Compound: CCCCc1nn(-c2cc(Cl)ccc2Cl)c(C(=O)O)c1Cc1ccc(-c2ccccc2-c2nnn[nH]2)cc1
IC50 [1]: 3.2 nM

Compound: CCCCc1nn(-c2ccccc2[N+](=O)[O-])c(C(=O)OCC)c1Cc1ccc(-c2ccccc2-c2nnn[nH]2)cc1
IC50 [1]: 9.5 nM

Compound: CCCCc1nn(-c2ccc(Cl)cc2Cl)c(C(=O)OCC)c1Cc1ccc(-c2ccccc2-c2nnn[nH]2)cc1
IC50 [1]: 6.7 nM

Compound: CCCCc1nn(-c2c(Cl)cc(Cl)cc2Cl)c(C(=O)O)c1Cc1ccc(-c2ccccc2-c2nnn[nH]2)cc1
IC50 [1]: 0.5 nM

Compound: CCCCc1nn(-c2c(Cl)cccc2Cl)c(C(=O)O)c1Cc1ccc(-c2ccccc2-c2nn[nH]n2)cc1
Duration (Rattus norvegicus [3]): >4.5 h | IC50 [1]: 0.18 nM | inhibition in vivo at 0.1 mg/kg (Rattus norvegicus [10]): 80% | inhibition in vivo at 1 mg/kg (Rattus norvegicus [6]): 79% | Duration (Rattus norvegicus [11]): >4.5 h

Compound: CCCCc1nn(-c2ccc(OC)cc2)c(C(=O)OCC)c1Cc1ccc(-c2ccccc2-c2nnn[nH]2)cc1
IC50 [1]: 20 nM

Compound: CCCc1nc(C(F)(F)C(F)(F)F)c(C(=O)O)n1Cc1ccc(-c2ccccc2-c2nnn[nH]2)cc1
IC50 [1]: 1.1 nM

Compound: CCCCc1nn(-c2ccccc2Cl)c(C(=O)O)c1Cc1ccc(-c2ccccc2-c2nn[nH]n2)cc1
Duration (Rattus norvegicus [3]): >3 h | IC50 [1]: 0.35 nM | Duration (Rattus norvegicus [4]): ~3.8 h | inhibition in vivo at 1 mg/kg (Rattus norvegicus [6]): 64% | Duration (Rattus norvegicus [7]): >6 h | inhibition in vivo at 1 mg/kg (Rattus norvegicus [8]): 93% | inhibition in vivo at 0.3 mg/kg (Rattus norvegicus [9]): 73%

Compound: CCCCc1nn(-c2ccc(OC)cc2[N+](=O)[O-])c(C(=O)O)c1Cc1ccc(-c2ccccc2-c2nnn[nH]2)cc1
IC50 [1]: 2.5 nM

Continued, in another order:

IC50 [1]: 81 nM
Compound: CCCCc1nn(-c2ccccc2)c(C(=O)OCC)c1Cc1ccc(-c2ccccc2-c2nnn[nH]2)cc1

IC50 [1]: 0.24 nM
Compound: CCCCc1nn(CCc2ccccc2)c(C(=O)O)c1Cc1ccc(-c2ccccc2-c2nn[nH]n2)cc1
Duration (Rattus norvegicus [7]): >24 h | inhibition in vivo at 1 mg/kg (Rattus norvegicus [8]): 95%

IC50 [1]: 22 nM
Compound: CCCc1nn(Cc2ccccc2)c(C(=O)OCC)c1Cc1ccc(-c2ccccc2-c2nn[nH]n2)cc1

IC50 [1]: 76 nM
Compound: CCCc1nn(CC(F)(F)F)c(C(=O)OCC)c1Cc1ccc(-c2ccccc2-c2nnn[nH]2)cc1

IC50 [1]: 13 nM
Compound: CCCCc1nn(-c2ccccc2Cl)c(C(=O)OCC)c1Cc1ccc(-c2ccccc2-c2nn[nH]n2)cc1
Duration (Rattus norvegicus [3]): >2.5 h | inhibition in vivo at 1 mg/kg (Rattus norvegicus [6]): 50% | inhibition in vivo at 1 mg/kg (Rattus norvegicus [8]): 43%

IC50 [1]: 100 nM
Compound: CCCCc1nn(-c2ccc(Cl)cc2)c(C(=O)OCC)c1Cc1ccc(-c2ccccc2-c2nn[nH]n2)cc1

IC50 [1]: 0.2 nM
Compound: CCCCc1nn(Cc2ccccc2)c(C(=O)O)c1Cc1ccc(-c2ccccc2-c2nn[nH]n2)cc1
Duration (Rattus norvegicus [3]): >24 h | inhibition in vivo at 0.1 mg/kg (Rattus norvegicus [10]): 68% | Duration (Rattus norvegicus [5]): >3 h | inhibition in vivo at 1 mg/kg (Rattus norvegicus [6]): 100% | inhibition in vivo at 0.3 mg/kg (Rattus norvegicus [12]): 75% | Duration (Rattus norvegicus [11]): >5 h

IC50 [1]: 0.24 nM
Compound: CCCCc1nn(-c2ccccc2C(F)(F)F)c(C(=O)O)c1Cc1ccc(-c2ccccc2-c2nn[nH]n2)cc1
inhibition in vivo at 0.1 mg/kg (Rattus norvegicus [10]): 57% | Duration (Rattus norvegicus [7]): 5.3 h | inhibition in vivo at 1 mg/kg (Rattus norvegicus [8]): 100% | Duration (Rattus norvegicus [11]): 3.5 h

IC50 [1]: 30 nM
Compound: CCCCc1nn(CC(F)(F)F)c(C(=O)OCC)c1Cc1ccc(-c2ccccc2-c2nn[nH]n2)cc1

IC50 [1]: 21 nM
Compound: CCCCc1nn(-c2ccccc2C(F)(F)F)c(C(=O)OCC)c1Cc1ccc(-c2ccccc2-c2nnn[nH]2)cc1
